Only a selection was taken, and hits are over-represented in it overall.
INS promoter act – TRM-6 insulin promoter activation | TRM-6 cells (human fetal islet line), insulin promoter eGFP reporter, imaging; plate-scaled: unstimulated 0, stimulated control 100 | activation, % at 2 µM | 130,000 compounds, 0.81% hits | AID 1296;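 active means activation at 2 µM above a set limit, confirmed on inspection of the cell images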;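 further: share of cells whose green reporter signal exceeds an intensity cutoff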
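Assay system: TRM-6 human fetal islet cells, insulin promoter–eGFP reporter; Also added: 0.75 µM tamoxifen as reporter inducer; Schedule: 15 h tamoxifen pre-treatment, 48 h compound treatment at 37 °C; Signal: fixed-cell fluorescence microscopy, eGFP plus Hoechst; Read-out: percent activation from GFP-positive cell fraction; Control set: stimulated and unstimulated wells.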
An asterisk follows results filed as active; + = active, no number; [ ] = dose if it differs, or a comment.

SMILES | INS promoter act
CC(=O)c1ccc(NC(=O)N2CCN(c3cccc(Cl)c3)CC2)cc1 | -10
COc1ccccc1NC(C)C(=O)Nc1ccc(C(C)=O)cc1 (configuration not stated) | 0
N#CC(C#N)=C1C=C2C=C(N3CCCCCC3)CCC2CC1 (configuration not stated) | 223*
C=CCn1c(=O)c2ccccc2n2c(SCC(N)=O)nnc12 | 9
Cc1ccc(S(=O)(=O)NC(=O)c2ccc(-c3ccc(-c4ccccc4)cc3)o2)c(C)c1 | -67
CCN(CC)C(=O)CSc1nc2ccccc2c(=O)n1CCC(=O)NCc1ccc(F)cc1 | 114
CC(Oc1ccc(Cl)cc1Cl)C(=O)NC1CCSC1=O (configuration not stated) | 9
CC(=O)C1=C(c2ccccc2)OC(N)=C(C#N)C1c1ccc(O)cc1 (configuration not stated) | -9
CCN(CCCn1c(=S)[nH]c2ccc(N3CCOCC3)cc2c1=O)c1ccccc1 | 6
CC(=O)c1c(C)oc2c1C(=O)c1ccccc1C2=O | 4
CC(NC(=O)c1ccc(-c2cc(C(F)(F)F)ccc2Cl)o1)c1ccccc1 (configuration not stated) | -8
CCCCC(=O)NC(=S)Nc1nnn(CCC)n1 | 0
N#CC1=C(N)Oc2n[nH]c(-c3cccs3)c2C1C1CCCCC1 (configuration not stated) | 110*
CCOC(=O)CNc1nnc(SCC(=O)OCC)[nH]c1=O | 9
O=C1NN(c2ccccc2)C(=O)/C1=C/c1ccc(Sc2cccc3ccccc23)o1 | -7
Oc1ccc(-n2cnnn2)cc1 | -7
CN(C)c1ccc(/C=C(/C#N)C(=O)NCc2ccccc2)o1 | 227*
CCOc1ccc(C(CC(=O)O)n2cnnn2)cc1 (configuration not stated) | 9
COc1ccccc1NC(=S)NC(=O)c1ccc(Cn2cc(Br)cn2)cc1 | 7
O=C(CSCc1cccc(Cl)c1)Nc1ccccc1-c1ccccc1 | 8
COc1ccccc1NC(=O)CSc1nnc(-c2ccncc2)o1 | -7
CCCn1c(OC)nc2c1c(=O)n(C)c(=O)n2C | 0
Cc1occc1C(=O)Nc1cc(C(F)(F)F)ccc1Cl | 3
Cc1[nH]c2ccccc2c1SCC(=O)N1CCCCCC1 | 105
COc1cccc(CNC(=O)C2=Cc3cccc(OC)c3OC2)c1 | 0
SMILES | INS promoter act
O=C(CSc1nnc(-c2cccs2)o1)NCC1CN(Cc2ccccc2)CCO1 (configuration not stated) | 76*
Cc1ccc(O)c(C(=O)/C=C/c2ccc3c(c2)OCCO3)c1 | -7
Cc1ccc(C(C(=O)NC2CCCC2)N(Cc2ccco2)C(=O)CCC(=O)Nc2cc(C)on2)cc1 (configuration not stated) | 810*
CCCCNC(=S)NNC(=O)c1ccc(Br)o1 | -7
C=CCn1c(=NC(=O)CN2C(=O)CCC2=O)sc2cc(S(N)(=O)=O)ccc21 | 0
Cc1ccc2c(c1)c(C)c(C)n2CC(O)CN1CCOCC1 (configuration not stated) | 533*
Cc1ccc(S(=O)(=O)/N=C(\CCl)N2CCOCC2)cc1 | 129
CCOC(=O)N1CCN=C1SCc1ccc(C(F)(F)F)cc1 | -3
CCOC(=O)Cn1c(=O)sc2ccccc21 | 0
COc1ccc2nc(NC(=O)Nc3ccccc3)sc2c1 | -10
Cc1ccc(C(=O)N/N=C/c2ccc([N+](=O)[O-])s2)cc1 | 8
c1cncc(C(c2nnnn2C2CCCC2)N2CCN(Cc3ccc4c(c3)OCO4)CC2)c1 (configuration not stated) | 119
Cc1ccc(NC(=O)COC(=O)CCC(=O)c2cccs2)cc1 | 8
O=C(NCc1ccco1)c1cnn2c(C(F)F)cc(-c3ccccc3)nc12 | -10
O=C(COC(=O)CCc1ccc(S(=O)(=O)N2CCOCC2)cc1)NCc1ccccc1 | 154
CC(C)Cn1c(SCC(=O)N2CCCCC2)nc2ccccc2c1=O | 269
C/C(=N\NS(=O)(=O)c1ccc(Cl)cc1)c1ccc(O)cc1 | 3
C=CCOc1c(Cl)cc(CNc2nccs2)cc1OC | 6
Cc1ccc(C(=O)COC(=O)CNC(=O)C(c2ccccc2)c2ccccc2)cc1[N+](=O)[O-] | 7
COc1ccc(S(=O)NC2CCCCC2)c(OC)c1C (configuration not stated) | 8
O=S(=O)(c1ccc(S(=O)(=O)N(Cc2ccccc2)Cc2ccco2)cc1)N1CCCC1 | 494*
CCOC(=O)C1(C)/C(=N/Nc2ccccc2Cl)C(=O)C(=O)N1c1ccccc1 (configuration not stated) | -79
CSc1nnc(-c2cc(C)on2)n1-c1ccccc1 | 8
Cc1cc(=O)oc2c(CN3CC(C)OC(C)C3)c(O)c(Cl)cc12 (configuration not stated) | 8
Cc1cc(NS(=O)(=O)c2ccc(NC(=O)NC(C)(C(F)(F)F)C(F)(F)F)cc2)no1 | -4
SMILES | INS promoter act
O=C(Cc1c2ccccc2nc2ccccc12)c1ccccc1 | -61
CN1CC2([N+](=O)[O-])CC=C(OCCO)C([N+](=O)[O-])(C1)C2 (configuration not stated) | -8
COCCCn1c(CCC(=O)O)ccc1-c1cccs1 | 86*
CCCCn1c(SCC(=O)NNC(=O)c2ccco2)nnc1-c1ccco1 | 7
Cc1ccc(C23CC4CC(CC(CC(=O)N5CCOCC5)(C4)C2)C3)cc1 | 0
OC(COCc1ccco1)CN1CCN(C(c2ccccc2)c2ccccc2)CC1 (configuration not stated) | 129*
CC(C)NC(=O)COC(=O)c1cc(Br)ccc1Cl | -3
O=C(C1CCCCC1)N(Cc1ccccc1)c1ccccn1 | 238
O=C(CSc1ncccn1)NN=C1CCCCCC1 | -67
C=CCn1c(SCC(=O)N2N=C(c3ccco3)CC2c2ccco2)nnc1-c1ccncc1 (configuration not stated) | 3
CC1CCN(C(=O)COc2cccc3c2CCN(Cc2ccccc2)C3=O)CC1 | 8
Oc1c(Cl)cc(Cl)c2cccnc12 | 9
CCOC(=O)c1[nH]c2ccc(OCC)cc2c1CCCN1C(=O)c2ccccc2C1=O | 6
C=CCn1c(COc2cccc3ccc(C)nc23)nnc1SCC(=O)O | 450*
COc1ccc(NC(=O)CC2C(=O)N(Cc3ccccc3)C(=S)N2CCN2CCOCC2)cc1 (configuration not stated) | 333*
COc1ccc(CNC(=O)Cc2nn(C)c(=O)c3ccccc23)cc1 | 3
COc1cc(OC)c(OC)cc1CNc1cc(C)ccc1OC | 9
O=C(CCCOc1ccccc1)Nc1cccc([N+](=O)[O-])c1 | -77
Cc1cc([N+](=O)[O-])nn1CCCC(=O)NC1CCCCC1 | -3
Cc1cc(C)n2nc(N)c(N=Nc3cccc(Cl)c3)c2n1 | -62
OCCNCC12CC3CC(CC(C3)C1)C2 | 147
C=CCn1cc(C(=O)N2CCc3ccccc3C2)c(=O)c2cc(S(=O)(=O)N(CC)CC)ccc21 | 400*
O=C(COC(=O)CNS(=O)(=O)c1cccc(Br)c1)NC(=O)Nc1ccc2c(c1)OCCO2 | 400*
Cc1cc(NC(=O)CSc2nc3ccsc3c(=O)n2NC(=O)c2ccccc2)no1 | 436*
Cc1cc(C)cc(COn2ccnc2)c1 | -68
C/C(=N\NC(=O)COc1ccc(C(C)(C)C)cc1)c1ccc(N2CCOCC2)cc1 | 0

Source: PubChem BioAssay
